In ChEMBL document CHEMBL3853270, “Influence of Birch Bark Triterpenes on Keratinocytes and Fibroblasts from Diabetic and Nondiabetic Donors” (2016):
Activity calls are given as the source filed them. The rule behind the calls is not given here.

Legend:
Assay type in all cases: functional
Keratinocyte [1] = test: Effect on chemokines related gene expression in non-diabetic young human primary keratinocytes assessed as IL8 mRNA levels at 1.96 uM after 6 hrs by qPCR analysis
How it was run: (§1)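 Primary human keratinocytes (nondiabetic young or adult, diabetic adult donors) were exposed to compound for 6 h, with 0.1% DMSO as solvent control. Total RNA came from 400 000 cells per sample and was assayed on a Fluidigm Biomark high-throughput qPCR chip. Results are fold change vs solvent control, from 2−4 independent experiments on two donors per group, with SD. Groups were compared by one-way ANOVA with Bonferroni post-test.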

Keratinocyte [2] = test: Effect on pro-inflammatory related gene expression in diabetic adult human primary keratinocytes assessed as IL1B mRNA levels at 9.81 uM after 6 hrs by qPCR analysis
Keratinocyte [3] = test: Effect on pro-inflammatory related gene expression in diabetic adult human primary keratinocytes assessed as PTGS2 mRNA levels at 9.81 uM after 6 hrs by qPCR analysis
Keratinocyte [4] = test: Effect on growth factor related gene expression in diabetic adult human primary keratinocytes assessed as GDF15 mRNA levels at 1.96 uM after 6 hrs by qPCR analysis; how it was run: as §1
[5] = Effect on wound healing activity in diabetic adult human primary fibroblasts assessed as upregulation of soluble TNFR1 protein levels at 1.96 uM after 24 hrs by bead-based suspension array analysis; conditions: Fibroblast
Fibroblast [6] = test: Effect on growth factor related gene expression in diabetic adult human primary fibroblasts assessed as GDF15 mRNA levels at 1.96 uM after 6 hrs by qPCR analysis
How it was run: (§2)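 Primary human dermal fibroblasts (young or adult nondiabetic, adult diabetic donor) were treated for 6 h against a 0.1% DMSO solvent control. RNA from 320 000 cells per sample was measured by Fluidigm Biomark high-throughput qPCR. Values are fold change relative to solvent control, from four independent experiments, with SD. One-way ANOVA with Bonferroni post-test was applied.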

Fibroblast [7] = test: Effect on antiinflammatory related gene expression in diabetic adult human primary fibroblasts assessed as NFKBIA mRNA levels at 1.96 uM after 6 hrs by qPCR analysis
How it was run: (§3)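 Primary dermal fibroblasts from one nondiabetic young, one nondiabetic adult and one diabetic adult donor; 320 000 cells per sample, 6 h at 1.96 or 9.81 μM. RNA measured on a high-throughput qPCR chip. Fold change versus 0.1% DMSO control, four independent experiments, SD, one-way ANOVA with Bonferroni post-test.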

Keratinocyte [8] = test: Effect on growth factor related gene expression in non-diabetic adult human primary keratinocytes assessed as PDGFB mRNA levels at 1.96 uM after 6 hrs by qPCR analysis; how it was run: as §1
Keratinocyte [9] = test: Effect on transcription factor related gene expression in diabetic adult human primary keratinocytes assessed as JUN mRNA levels at 1.96 uM after 6 hrs by qPCR analysis
Keratinocyte [10] = test: Effect on cellular connection related gene expression in diabetic adult human primary keratinocytes assessed as GJB2 mRNA levels at 1.96 uM after 6 hrs by qPCR analysis
Fibroblast [11] = test: Effect on growth factor related gene expression in non-diabetic young human primary fibroblasts assessed as VEGFA mRNA levels at 9.81 uM after 6 hrs by qPCR analysis; how it was run: as §2
Keratinocyte [12] = test: Effect on chemokines related gene expression in non-diabetic young human primary keratinocytes assessed as CXCL10 mRNA levels at 1.96 uM after 6 hrs by qPCR analysis; how it was run: as §1
Fibroblast [13] = test: Effect on pro-inflammatory related gene expression in non-diabetic adult human primary fibroblasts assessed as IL1R1 mRNA levels at 1.96 uM after 6 hrs by qPCR analysis
[14] = Upregulation of wound healing activity related MCP1 protein levels in non-diabetic adult human primary keratinocytes at 1.96 uM after 24 hrs by bead-based suspension array analysis; conditions: Keratinocyte
Fibroblast [15] = test: Effect on growth factors related gene expression in non-diabetic adult human primary fibroblasts assessed as FGF2 mRNA levels at 9.81 uM after 6 hrs by qPCR analysis; how it was run: as §2
Fibroblast [16] = test: Effect on transcription factor related gene expression in non-diabetic young human primary fibroblasts assessed as JUN mRNA levels at 1.96 uM after 6 hrs by qPCR analysis
Keratinocyte [17] = test: Effect on pro-inflammatory related gene expression in diabetic adult human primary keratinocytes assessed as PTGS2 mRNA levels at 1.96 uM after 6 hrs by qPCR analysis
Fibroblast [18] = test: Effect on chemokines related gene expression in diabetic adult human primary fibroblasts assessed as IL8 mRNA levels at 1.96 uM after 6 hrs by qPCR analysis
Keratinocyte [19] = test: Effect on growth factor related gene expression in non-diabetic young human primary keratinocytes assessed as PDGFB mRNA levels at 9.81 uM after 6 hrs by qPCR analysis; how it was run: as §1
Fibroblast [20] = test: Effect on chemokines related gene expression in non-diabetic young human primary fibroblasts assessed as CCL2 mRNA levels at 9.81 uM after 6 hrs by qPCR analysis; how it was run: as §2
[21] = Effect on wound healing activity in non-diabetic adult human primary keratinocytes assessed as upregulation of TNFalpha protein levels at 1.96 uM after 24 hrs by bead-based suspension array analysis; conditions: Keratinocyte
[22] = Effect on wound healing activity in non-diabetic adult human primary keratinocytes assessed as upregulation of IL1RA protein levels at 1.96 uM after 24 hrs by bead-based suspension array analysis; conditions: Keratinocyte
[23] = Effect on wound healing activity in non-diabetic adult human primary fibroblasts assessed as upregulation of RANTES protein levels at 1.96 uM after 24 hrs by bead-based suspension array analysis; conditions: Fibroblast
Keratinocyte [24] = test: Effect on chemokines related gene expression in non-diabetic adult human primary keratinocytes assessed as CXCL10 mRNA levels at 9.81 uM after 6 hrs by qPCR analysis
Fibroblast [25] = test: Effect on antiinflammatory related gene expression in non-diabetic adult human primary fibroblasts assessed as NFKBIA mRNA levels at 1.96 uM after 6 hrs by qPCR analysis; how it was run: as §3
Fibroblast [26] = test: Effect on pro-inflammatory related gene expression in non-diabetic young human primary fibroblasts assessed as IL1B mRNA levels at 9.81 uM after 6 hrs by qPCR analysis
Fibroblast [27] = test: Effect on pro-inflammatory related gene expression in non-diabetic adult human primary fibroblasts assessed as PTGS2 mRNA levels at 1.96 uM after 6 hrs by qPCR analysis
Keratinocyte [28] = test: Effect on growth factor related gene expression in diabetic adult human primary keratinocytes assessed as VEGFA mRNA levels at 1.96 uM after 6 hrs by qPCR analysis; how it was run: as §1
Fibroblast [29] = test: Effect on chemokines related gene expression in diabetic adult human primary fibroblasts assessed as CCL2 mRNA levels at 9.81 uM after 6 hrs by qPCR analysis
Fibroblast [30] = test: Effect on adhesion molecules related gene expression in diabetic adult human primary fibroblasts assessed as ICAM1 mRNA levels at 1.96 uM after 6 hrs by qPCR analysis
How it was run: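 Dermal fibroblasts from nondiabetic adult and diabetic adult donors, exposed for 6 h at 1.96 or 9.81 μM. ICAM-1 and VCAM-1 mRNA measured by standard qRT-PCR, n = 3. Fold change versus 0.1% DMSO control, SD, one-way ANOVA with Bonferroni post-test.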

C=C(C)[C@@H]1CC[C@]2(CO)CC[C@]3(C)[C@H](CC[C@@H]4[C@@]5(C)CC[C@H](O)C(C)(C)[C@@H]5CC[C@]43C)[C@@H]12 [BETULIN]
fold change (FC) (Keratinocyte [1]): 9.7 | fold change (FC) (Keratinocyte [2]): 1 | fold change (FC) (Keratinocyte [3]): 2.2 | fold change (FC) (Keratinocyte [4]): 1.4 | Activity [5]: Active | fold change (FC) (Fibroblast [6]): 2.4 | fold change (FC) (Fibroblast [7]): 3.1 | fold change (FC) (Keratinocyte [8]): 0.8 | fold change (FC) (Keratinocyte [9]): 1.2 | fold change (FC) (Keratinocyte [10]): 0.9 | fold change (FC) (Fibroblast [11]): 2 | fold change (FC) (Keratinocyte [12]): 1.9 | fold change (FC) (Fibroblast [13]): 4.8 | Activity [14]: Active | fold change (FC) (Fibroblast [15]): 3.4 | fold change (FC) (Fibroblast [16]): 1 | fold change (FC) (Keratinocyte [17]): 1.3 | fold change (FC) (Fibroblast [18]): 10.8 | fold change (FC) (Keratinocyte [19]): 1.1 | fold change (FC) (Fibroblast [20]): 4.3 | Activity [21]: Active | Activity [22]: Active | Activity [23]: Active | fold change (FC) (Keratinocyte [24]): 4.3 | fold change (FC) (Fibroblast [25]): 7.5 | fold change (FC) (Fibroblast [26]): 5.7 | fold change (FC) (Fibroblast [27]): 146 | fold change (FC) (Keratinocyte [28]): 1.6 | fold change (FC) (Fibroblast [29]): 1.7 | fold change (FC) (Fibroblast [30]): 6.3
